Series [1] in a line: Biodistribution of [18F]FES in alpha estrogen receptor knock out mouse thymus after 1 h; (n=3). Type of series: ADME, organism-based. Conditions: in vivo.
Series [2] can be described thus: Biodistribution of [18F]FES in alpha estrogen receptor knock out mouse thymus after 2 h; (n=3). As to conditions: in vivo. In kind it is ADME, organism-based.
Series [3] can be described thus: Biodistribution of [18F]FES in alpha estrogen receptor knock out mouse blood after 30 min; (n=3). Conditions: in vivo, 0.5 h. In kind it is ADME, organism-based. The method in brief:
(§1)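 Female αERKO mice were rested 48 h after shipping and fed estrogen-free chow. They were staged by daily vaginal smears and studied in diestrus. Each received 13 µCi [18F]FES in 100 µL 10% ethanol/saline and was sacrificed at 30 min, 1 h or 2 h (n = 3 per time). Tissue uptake is given as %ID/g ± SD.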

Series [4] in a line: Biodistribution of [18F]FES in alpha estrogen receptor knock out mouse uterus after 1 h; (n=3). Type of series: ADME, organism-based. As to conditions: in vivo.
A short description of series [5]: Biodistribution of [18F]FES in beta estrogen receptor knock out mouse bone after 2 h; (n=3). Type of series: ADME, organism-based, Bone element. As to conditions: in vivo.
Series [6] can be described thus: Biodistribution of [18F]FES in alpha estrogen receptor knock out mouse kidney after 30 min; (n=3). In kind it is ADME, organism-based. Conditions: in vivo, 0.5 h. The method in brief: as §1
Series [7] is described as follows: Biodistribution of [18F]FES in alpha estrogen receptor knock out mouse heart after 2 h; (n=3). Type of series: ADME, organism-based. Conditions: in vivo. The method in brief:
as §1

The nature of series [8]: Biodistribution of [18F]FES in beta estrogen receptor knock out mouse uterus after 2 h; (n=3). As to conditions: in vivo. Type of series: ADME, organism-based.
Series [9] can be described thus: Biodistribution of [18F]FES in beta estrogen receptor knock out mouse thymus after 30 min; (n=3). Type of series: ADME, organism-based. As to conditions: in vivo, 0.5 h.
Series [10] can be described thus: Biodistribution of [18F]FES in alpha estrogen receptor knock out mouse spleen after 30 min; (n=3). In kind it is ADME, organism-based. As to conditions: in vivo, 0.5 h.
Series [11] in a line: Biodistribution of [18F]FES in beta estrogen receptor knock out mouse ovaries after 30 min; (n=3). Type of series: ADME, organism-based, Female gonad. As to conditions: in vivo, 0.5 h.
A short description of series [12]: Biodistribution of [18F]FES in alpha estrogen receptor knock out mouse fat after 30 min; (n=3). Type of series: ADME, organism-based, Adipose tissue. As to conditions: in vivo, 0.5 h. The method in brief: as §1
Series [13] can be described thus: Biodistribution of [18F]FES in beta estrogen receptor knock out mouse uterus after 30 min; (n=3). Type of series: ADME, organism-based. As to conditions: in vivo, 0.5 h.
Series [14] is described as follows: Biodistribution of [18F]FES in alpha estrogen receptor knock out mouse bone after 1 h; (n=3). As to conditions: in vivo. Type of series: ADME, organism-based, Bone element. The method in brief:
as §1

The nature of series [15]: Biodistribution of [18F]FES in alpha estrogen receptor knock out mouse blood after 2 h; (n=3). Conditions: in vivo. Type of series: ADME, organism-based. The method in brief: as §1
Series [16] in a line: Biodistribution of [18F]FES in beta estrogen receptor knock out mouse blood after 1 h; (n=3). Type of series: ADME, organism-based. As to conditions: in vivo.
The nature of series [17]: Biodistribution of [18F]FES in alpha estrogen receptor knock out mouse uterus after 30 min; (n=3). In kind it is ADME, organism-based. Conditions: in vivo, 0.5 h.
Series [18] can be described thus: Biodistribution of [18F]FES in beta estrogen receptor knock out mouse liver after 30 min(n=2); mice in nonestrus stage. In kind it is ADME, organism-based. Conditions: in vivo, 0.5 h.
A short description of series [19]: Biodistribution of [18F]FES in beta estrogen receptor knock out mouse lung after 30 min(n=2); mice in nonestrus stage. In kind it is ADME, organism-based. Conditions: in vivo, 0.5 h.
The nature of series [20]: Biodistribution of [18F]FES in alpha estrogen receptor knock out mouse spleen after 2 h; (n=3). Type of series: ADME, organism-based. Conditions: in vivo.
A short description of series [21]: Biodistribution of [18F]-FEDPN in rat heart after 1 hr when given in tail vein; (n=5). Type of series: ADME, organism-based. Conditions: in vivo, iv. The method in brief: (§2)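 Immature female Sprague–Dawley rats (<25 days old) anesthetized with isoflurane/O2. Given 20 µCi tracer by tail vein in 150 µL of 20% ethanol/saline. […] Killed at 30 min, 1 h or 2 h. Blood and organs blotted, weighed and gamma-counted against a standard dilution of the injectate. Reported as %ID/g ± SD, n=5.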

The nature of series [22]: Biodistribution of [18F]FEDPN in beta estrogen receptor knock out mouse heart after 1 h; (n=3). Type of series: ADME, organism-based. As to conditions: in vivo. The method in brief:
(§3)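 αERKO and βERKO mice, staged by daily vaginal smears and kept on estrogen-free chow, were studied in a nonestrous stage. Each mouse received 11 μCi of tracer in 130 μL of 10% ethanol/saline. Mice were killed at 30 min, 1 h or 2 h (n = 3 each). Organs were removed, blotted, weighed and gamma-counted against an injectate standard. Uptake is given as %ID/g ± SD.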

A short description of series [23]: Biodistribution of [18F]FEDPN in rat thymus after 1 h block when given in tail vein; (n=5). Type of series: ADME, organism-based. As to conditions: in vivo, iv. The method in brief: (§4)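 Immature female Sprague–Dawley rats (<25 days old) under isoflurane/O2 got 20 µCi tracer in 150 µL 20% ethanol/saline by tail vein. […] Rats were killed at 30 min, 1 h or 2 h. Organs were blotted, weighed and gamma-counted against an injectate standard. Data are %ID/g ± SD, five rats per point.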

Series [24] can be described thus: Biodistribution of [18F]FEDPN in rat liver after 30 min when given in tail vein; (n=5). Type of series: ADME, organism-based. Conditions: in vivo, iv, 0.5 h. The method in brief:
as §4

Series [25] in a line: Biodistribution of [18F]FEDPN in alpha estrogen receptor knock out mouse lung after 1 h; (n=3). Type of series: ADME, organism-based. As to conditions: in vivo. The method in brief:
as §3

Series [26] in a line: Biodistribution of [18F]FEDPN in beta estrogen receptor knock out mouse lung after 1 h; (n=3). Type of series: ADME, organism-based. As to conditions: in vivo. The method in brief:
as §3

Series [27] is described as follows: Biodistribution of [18F]FEDPN in rat lung after 1 h when given in tail vein; (n=5). In kind it is ADME, organism-based. As to conditions: in vivo, iv. The method in brief:
as §4

Series [28] is described as follows: Biodistribution of [18F]-FEDPN in alpha estrogen receptor knock out mouse spleen after 1 h; (n=3). In kind it is ADME, organism-based. As to conditions: in vivo. The method in brief:
(§5)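 ERKO female mice (αERKO or βERKO), rested 48 h after shipping, placed on estrogen-free chow, and staged by daily vaginal smears. Injected in a nonestrous stage with 11 µCi [18F]FEDPN in 130 µL of 10% ethanol/saline. Killed at 30 min, 1 h or 2 h. Organs counted and reported as %ID/g ± SD, three animals per point.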

Series [29] is described as follows: Biodistribution of [18F]-FEDPN in rat spleen after 1 hr block when given in tail vein; (n=5). Type of series: ADME, organism-based. Conditions: in vivo, iv. The method in brief:
as §2

The nature of series [30]: Biodistribution of [18F]FEDPN in alpha estrogen receptor knock out mouse kidney after 2 h; (n=3). Type of series: ADME, organism-based. As to conditions: in vivo. The method in brief:
as §5

Series [31] in a line: Biodistribution of [18F]FEDPN in beta estrogen receptor knock out mouse lung after 2 h; (n=3). In kind it is ADME, organism-based. Conditions: in vivo. The method in brief:
as §3

The nature of series [32]: Biodistribution of [18F]FEDPN in beta estrogen receptor knock out mouse lung after 30 min; (n=3). Type of series: ADME, organism-based. Conditions: in vivo, 0.5 h. The method in brief: as §3
Series [33] is described as follows: Biodistribution of [18F]FEDPN in alpha estrogen receptor knock out mouse ovaries after 2 h; (n=3). Type of series: ADME, organism-based, Female gonad. Conditions: in vivo. The method in brief: as §3
The nature of series [34]: Biodistribution of [18F]FEDPN in beta estrogen receptor knock out mouse bone after 30 min; (n=3). In kind it is ADME, organism-based, Bone element. Conditions: in vivo, 0.5 h. The method in brief:
as §3

The nature of series [35]: Biodistribution of [18F]FEDPN in rat thymus after 30 min when given in tail vein; (n=5). In kind it is ADME, organism-based. Conditions: in vivo, iv, 0.5 h. The method in brief:
as §4

Series [36] can be described thus: Biodistribution of [18F]FEDPN in alpha estrogen receptor knock out mouse liver after 1 h; (n=3). Type of series: ADME, organism-based. As to conditions: in vivo. The method in brief: as §5
Series [37] can be described thus: Biodistribution of [18F]FEDPN in beta estrogen receptor knock out mouse kidney after 1 h; (n=3). In kind it is ADME, organism-based. As to conditions: in vivo. The method in brief: as §3
The nature of series [38]: Biodistribution of [18F]-FEDPN in rat uterus after 1 hr block when given in tail vein; (n=5). In kind it is ADME, organism-based. As to conditions: in vivo, iv. The method in brief:
as §2

Series [39] can be described thus: Biodistribution of [18F]FEDPN in rat blood after 2 h when given in tail vein; (n=5). In kind it is ADME, organism-based. As to conditions: in vivo, iv. The method in brief: as §4
The nature of series [40]: Biodistribution of [18F]FEDPN in alpha estrogen receptor knock out mouse spleen after 2 h; (n=3). In kind it is ADME, organism-based. As to conditions: in vivo. The method in brief: as §3
A short description of series [41]: Biodistribution of [18F]FEDPN in rat liver after 1 h when given in tail vein; (n=5). In kind it is ADME, organism-based. As to conditions: in vivo, iv. The method in brief: as §4

Structures are written as SMILES.

For the molecule `C[C@]12CC[C@@H]3c4ccc(O)cc4CC[C@H]3[C@@H]1C[C@@H](F)[C@@H]2O` [FLUOROESTRADIOL], the Biodistribution in series [1] was 0.21 %ID/g; in series [2] it was 0.1 %ID/g; in series [3], 0.65 %ID/g; in series [4] it was 0.82 %ID/g; in [5] it was 0.53 %ID/g; in series [6], 2.46 %ID/g. The Biodistribution in series [7] amounted to 0.1 %ID/g; in series [8], 9.23 %ID/g; in series [9], 1.38 %ID/g; in [10], 0.59 %ID/g; in [11], 6.54 %ID/g; in series [12], 1.51 %ID/g. The Biodistribution in [13] is recorded as 8.34 %ID/g; in series [14] it was 0.24 %ID/g; in [15], 0.12 %ID/g; in [16], 0.3 %ID/g; in series [17] it was 2.4 %ID/g; in [18], 7.91 %ID/g. For the same molecule, the Biodistribution in series [19] is given as 3.57 %ID/g; in series [20] it was 0.18 %ID/g.
Turning to `N#C[C@H](c1ccc(O)cc1)[C@@H](CCF)c1ccc(O)cc1`, the Biodistribution is recorded as 0.29 %ID/g in series [21]; 0.43 %ID/g in [22]; 0.16 %ID/g in series [23]; 1.42 %ID/g in series [24]; 2.04 %ID/g in series [25]; 1.71 %ID/g in series [26]. In addition, the Biodistribution in series [27] turned out to be 0.44 %ID/g; in series [28], 0.61 %ID/g; in series [29] it was 0.1 %ID/g; in series [30], 1.94 %ID/g; in [31], 0.44 %ID/g; in series [32], 5.38 %ID/g. Besides, the Biodistribution turned out to be 0.28 %ID/g in [33]; 3.35 %ID/g in series [34]; 0.52 %ID/g in [35]; 3.8 %ID/g in series [36]; 2.42 %ID/g in series [37]; 0.34 %ID/g in [38]. The Biodistribution worked out at 0.24 %ID/g in [39], 0.12 %ID/g in [40] and 1.51 %ID/g in [41].

These data come from ChEMBL document CHEMBL1141109, “Synthesis of an estrogen receptor beta-selective radioligand: 5-[18F]fluoro-(2R,3S)-2,3-bis(4-hydroxyphenyl)pentanenitrile and comparison of in vivo distribution with 16alpha-[18F]fluoro-17beta-estradiol” (J Med Chem, 2005).
